In PubChem BioAssay:
Activity calls are given as the source filed them. Unless noted, no stated cut-off is given here; in the data, active means inhibition above about 30%; inactive means the rest.

What was measured:
[1] = Her2 expression decrease, cell viability multiplex – SKBR3 breast tumor cells, AlphaScreen, ATP viability, primary screen (AID 461;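 active means Her2 level under about 52% in both replicate screens, with viability over 70% of control, limit read from the data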;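 on Her2 level: lower value means less Her2 protein in the cells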;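 on viability: percent of carrier control wells set as 100% viability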); conditions: SKBR3 Her2 protein level, 18-24 h, measured here: SKBR3 viability, ATP luminescence, at 10 µM
[2] = target: Receptor tyrosine-protein kinase erbB-2 (Homo sapiens) (UniProt P04626); assay: as above; conditions: 18-24 h, at 10 µM, stronger effect = lower value
Chain of Receptor tyrosine-protein kinase erbB-2 (Homo sapiens) (P04626 whole entry, looked up): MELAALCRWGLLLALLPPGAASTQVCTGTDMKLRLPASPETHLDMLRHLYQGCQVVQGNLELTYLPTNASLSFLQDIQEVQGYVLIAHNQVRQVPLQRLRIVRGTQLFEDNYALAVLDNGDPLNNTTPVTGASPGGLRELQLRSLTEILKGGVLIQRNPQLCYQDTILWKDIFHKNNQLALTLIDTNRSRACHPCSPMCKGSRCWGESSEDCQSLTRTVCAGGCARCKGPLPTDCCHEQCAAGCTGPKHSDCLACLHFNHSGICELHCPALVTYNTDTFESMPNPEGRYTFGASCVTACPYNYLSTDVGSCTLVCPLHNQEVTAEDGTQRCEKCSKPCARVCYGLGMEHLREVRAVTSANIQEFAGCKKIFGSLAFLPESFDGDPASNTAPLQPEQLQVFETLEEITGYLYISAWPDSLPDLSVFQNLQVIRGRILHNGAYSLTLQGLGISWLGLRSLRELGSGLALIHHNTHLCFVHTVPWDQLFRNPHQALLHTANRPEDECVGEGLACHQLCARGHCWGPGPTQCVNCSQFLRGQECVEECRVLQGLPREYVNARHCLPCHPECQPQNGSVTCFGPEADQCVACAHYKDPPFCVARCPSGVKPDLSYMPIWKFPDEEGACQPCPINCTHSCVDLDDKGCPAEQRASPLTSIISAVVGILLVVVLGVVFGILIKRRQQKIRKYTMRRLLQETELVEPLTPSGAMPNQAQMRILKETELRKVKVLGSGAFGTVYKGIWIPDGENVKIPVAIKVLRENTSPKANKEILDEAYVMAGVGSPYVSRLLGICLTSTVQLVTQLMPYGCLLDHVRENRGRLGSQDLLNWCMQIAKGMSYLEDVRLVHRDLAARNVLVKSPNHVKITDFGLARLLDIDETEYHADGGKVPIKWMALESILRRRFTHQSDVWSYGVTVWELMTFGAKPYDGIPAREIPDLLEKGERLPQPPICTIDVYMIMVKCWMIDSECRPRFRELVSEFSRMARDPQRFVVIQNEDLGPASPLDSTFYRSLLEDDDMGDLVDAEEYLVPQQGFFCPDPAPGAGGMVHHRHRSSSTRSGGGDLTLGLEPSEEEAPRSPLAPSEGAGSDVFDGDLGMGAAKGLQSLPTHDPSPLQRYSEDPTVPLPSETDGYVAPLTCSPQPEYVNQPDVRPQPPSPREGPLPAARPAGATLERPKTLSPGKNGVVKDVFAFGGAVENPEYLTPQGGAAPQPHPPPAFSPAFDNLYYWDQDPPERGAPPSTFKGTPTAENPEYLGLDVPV

[3] = reduced viability of SK-BR-3 breast cancer cells – cell-based, 24 h, human, pilot screen (AID 572;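 active means viability at or below 10% of carrier control in both of two separate runs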;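 further: compound exposure lasted between 18 and 24 h rather than exactly 24 h; 100% = carrier-treated control wells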); conditions: SK-BR-3 viability, CellTiter-Glo luminescence, at 10 µM, stronger effect = lower value
[4] = HUVEC growth inhibition – cell-based, human, primary screen (AID 575;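 active means viability at or below 30% in both replicate assays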;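 further: 100% = median of untreated cell wells with 0.1% DMSO on each plate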); conditions: HUVEC proliferation, CellTiter-Glo luminescence, 72 h; at 10 µM; stronger effect = lower value
How it was run: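 Test system: primary human umbilical vein endothelial cells. Quantity: 1250 cells/well. Compound: single 10 µM dose, 0.1% DMSO, from 5x medium stock. Timing: 72 h treatment at 37 °C. Detection: ATP-based CellTiter-Glo luminescent read. Benchmarks: vehicle and MePR control wells. Format: 384-well plates coated with collagen.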

[5] = H69AR cell proliferation blockers – human, duplicate replicates, primary screen (AID 580;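 active means viability at or under a set limit in both replicates, limit being median viability minus 3 SD, cut at about 48% in these data, passing the limit was not always enough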;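 further: 100% = mean luminescence of untreated wells and 0% = no signal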); conditions: H69AR lung tumor cells viability, ATP luminescence, 72 h; at 10 µM; stronger effect = lower value
[6] = MRP1 drug-resistance reversers in H69AR cells – cell-based, doxorubicin co-treatment, pilot screen (AID 601;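 active means viability loss from added drug above about 55%, and viability with drug at most 40%, in both replicates, limit read from the data, passing the limit was not always enough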); conditions: CellTiter-Glo, 72 h, at 10 µM; for differential viability (reversal): stronger effect = higher value
[7] = yeast transport mutant growth inhibition pilot in 384-well plates, post-Golgi transport modulator project (AID 636; in the data active means inhibition above about 31%); conditions: absorbance 615 nm, about 18 h, stronger effect = higher value
[8] = growth suppression of yeast trafficking mutant, preliminary HTS, modulators of trafficking downstream of Golgi apparatus project, 1536-format plate, OD 615 nm (AID 637); conditions: yeast transport mutant growth, absorbance 615 nm, 18 h; stronger effect = higher value
[9] = H69AR cells + 2 uM doxorubicin, measured here: viability with 2 uM doxorubicin, stronger effect = lower value
[10] = H69AR cells, compound alone cytotoxicity

Row | SMILES | viability [1] | Her2 level [2] | viability [3] | viability [4] | viability [5] | differential viability (reversal) ([6]; H69AR cells + 2 uM doxorubicin) | viability [6, 9] | viability [6, 10] | inhibition [7] | inhibition [8]
1 | COc1cccc(N2C(=O)C(O)=C(C(C)=O)C2c2ccc(OC)c(OC)c2)c1 (stereo not given) | 94.5% | 94% (inactive) | 94.5% (inactive) | 109% (inactive) | 100% (inactive) | 7.03% (inactive) | 93% | 100% | 0.26% (inactive) | 4.75% (inactive)
2 | CCN(Cc1cc2cc(OC)ccc2[nH]c1=O)C(=O)c1ccncc1 | 89% | 100% (inactive) | 89% (inactive) | 97.8% (inactive) | 99.5% (inactive) | -3.88% (inactive) | 103% | 99.5% | -2.13% (inactive) | 9.05% (inactive)
3 | COC(=O)CSc1nc2ncc(Cl)cc2[nH]1 | 101% | 92.5% (inactive) | 101% (inactive) | 89.3% (inactive) | 89.8% (inactive) | 1.08% (inactive) | 88.7% | 89.8% | -5.06% (inactive) | 1.15% (inactive)
4 | CCn1cc(C(=O)NCCCOC)c(=O)c2cc(S(=O)(=O)N(C)C3CCCCC3)ccc21 | 87% | 114% (inactive) | 87% (inactive) | 101% (inactive) | 90.8% (inactive) | -13% (inactive) | 104% | 90.8% | -0.9% (inactive) | -5.33% (inactive)
5 | Cc1cc2c(nn1)CCC/C2=N\O | 104% | 99% (inactive) | 104% (inactive) | 123% (inactive) | 95.6% (inactive) | 3.77% (inactive) | 91.8% | 95.6% | -4.47% (inactive) | 6.72% (inactive)
6 | CC1CCN(S(=O)(=O)c2ccc3[nH]cc(C(=O)NCCN4CCOCC4)c(=O)c3c2)CC1 | 108% | 104% (inactive) | 108% (inactive) | 94% (inactive) | 96.4% (inactive) | 2.28% (inactive) | 94.1% | 96.4% | -6.67% (inactive) | -3.06% (inactive)
7 | COc1ccc(NC(=O)Nc2ccc(C)cc2OC(F)F)cc1OC | 95% | 79.5% (inactive) | 95% (inactive) | 88% (inactive) | 93% (inactive) | 6.81% (inactive) | 86.1% | 93% | -3.95% (inactive) | -6.67% (inactive)
8 | CN(C)c1ccc2c(c1)OC(N)=C(C#N)C2c1cccc(F)c1 (stereo not given) | 92% | 90.5% (inactive) | 92% (inactive) | 17.2% (active) | 34.7% (active) | -41% (inactive) | 75.7% | 34.7% | -3.24% (inactive) | 4.75% (inactive)
9 | O=C(NCCCCNC(=O)c1cccnc1)c1cccnc1 | 95% | 83% (inactive) | 95% (inactive) | 94.5% (inactive) | 105% (inactive) | 3.5% (inactive) | 102% | 105% | -0.52% (inactive) | 34.9% (active)
10 | CCOC(=O)N1CCC2(O)CCCCC2C1c1ccc(F)cc1 (stereo not given) | 102% | 125% (inactive) | 102% (inactive) | 91.3% (inactive) | 96.8% (inactive) | 8.28% (inactive) | 88.5% | 96.8% | -3.33% (inactive) | 30.8% (active)
11 | CCOc1ncccc1C(=O)OCC(=O)N1CC(=O)Nc2ccccc21 | 87% | 97% (inactive) | 87% (inactive) | 100% (inactive) | 99.7% (inactive) | 2.01% (inactive) | 97.7% | 99.7% | -0.78% (inactive) | -4.92% (inactive)
12 | Cc1ccc(C)c(-n2c(CNC(=O)c3ccco3)nnc2SCC(=O)Nc2nnc(C)s2)c1 | 100% | 94% (inactive) | 100% (inactive) | 104% (inactive) | 96.6% (inactive) | 5.91% (inactive) | 90.7% | 96.6% | -5.6% (inactive) | 3.5% (inactive)
13 | CSc1ccc(Cn2nnc(C(=O)NCc3ccccc3)c2N)cc1 | 96.5% | 91.5% (inactive) | 96.5% (inactive) | 76.4% (inactive) | 103% (inactive) | 0.465% (inactive) | 103% | 103% | -1.87% (inactive) | 0.16% (inactive)
14 | CN(c1ccccc1)S(=O)(=O)c1ccc(C(=O)OCC(=O)N2CCOCC2)cc1 | 106% | 85.5% (inactive) | 106% (inactive) | 106% (inactive) | 111% (inactive) | 21.5% (inactive) | 89.4% | 111% | -5.41% (inactive) | 3.17% (inactive)
15 | Cc1ccc(C(=O)Nc2nc3c(s2)CCCC3)o1 | 104% | 72% (inactive) | 104% (inactive) | 60.9% (inactive) | 73.3% (inactive) | -5.85% (inactive) | 79.1% | 73.3% | -1.71% (inactive) | 16.6% (inactive)
16 | COCCN1Cc2cccc(C(=O)Nc3cccnc3)c2C1=O | 106% | 81% (inactive) | 106% (inactive) | 102% (inactive) | 93.5% (inactive) | -4.91% (inactive) | 98.4% | 93.5% | -6.71% (inactive) | 1.9% (inactive)

Row | SMILES | viability [1] | Her2 level [2] | viability [3] | viability [4] | viability [5] | differential viability (reversal) ([6]; H69AR cells + 2 uM doxorubicin) | viability [6, 9] | viability [6, 10] | inhibition [7] | inhibition [8]
17 | Cn1c(=O)c2c(nc(NCc3ccc4c(c3)OCO4)n2Cc2ccccc2F)n(C)c1=O | 82% | 60% (inactive) | 82% (inactive) | 105% (inactive) | 76% (inactive) | -8.01% (inactive) | 84% | 76% | -3.65% (inactive) | 7.3% (inactive)
18 | Cc1ccc2[nH]c(=O)c(CN(Cc3ccc4c(c3)OCO4)Cc3nnnn3Cc3ccco3)cc2c1 | 102% | 93% (inactive) | 102% (inactive) | 106% (inactive) | 88.9% (inactive) | -3.68% (inactive) | 92.6% | 88.9% | -2.99% (inactive) | -3.49% (inactive)
19 | O=C(CCn1c(=O)sc2ccccc21)NC1=NCCS1 | 84% | 96% (inactive) | 84% (inactive) | 94.6% (inactive) | 91.6% (inactive) | 4.68% (inactive) | 86.9% | 91.6% | -1.87% (inactive) | -6.72% (inactive)
20 | Cc1nc2ccc(S(=O)(=O)NCC(=O)O)cc2s1 | 102% | 100% (inactive) | 102% (inactive) | 110% (inactive) | 107% (inactive) | 5.9% (inactive) | 101% | 107% | -1.84% (inactive) | -6.19% (inactive)
21 | CC(C)Cn1c(-c2ccc(F)cc2)n[nH]c1=S | 114% | 98.5% (inactive) | 114% (inactive) | 80% (inactive) | 88.8% (inactive) | 8.11% (inactive) | 80.7% | 88.8% | -5% (inactive) | -1.33% (inactive)
22 | CCOc1ccc(C2C(C#N)=C(N)Oc3cc(C)n(CCN(C)C)c(=O)c32)cc1OCC (stereo not given) | 84% | 79.5% (inactive) | 84% (inactive) | 90.3% (inactive) | 101% (inactive) | 17.7% (inactive) | 83.3% | 101% | -4.32% (inactive) | -1.43% (inactive)
23 | CCn1c(SCC(=O)c2ccc3c(c2)OCCO3)nnc1-c1ccco1 | 102% | 95% (inactive) | 102% (inactive) | 111% (inactive) | 98.6% (inactive) | 0.66% (inactive) | 97.9% | 98.6% | -4% (inactive) | -0.65% (inactive)
24 | Cc1ccc(NC(=O)CSc2nnc(NC(=O)CN3CCOCC3)s2)cc1 | 102% | 82% (inactive) | 102% (inactive) | 98% (inactive) | 94.1% (inactive) | 9.71% (inactive) | 84.4% | 94.1% | -5.33% (inactive) | -2.46% (inactive)
25 | Cc1ccc(C(=O)N2CCN(C(=O)c3ccc(C)c(C)c3)C(C)C2)cc1C (stereo not given) | 84.5% | 81% (inactive) | 84.5% (inactive) | 97.5% (inactive) | 82.2% (inactive) | 12.2% (inactive) | 70% | 82.2% | -4.61% (inactive) | -1.67% (inactive)
26 | COc1ccc(S(=O)(=O)N2CCN(CC(=O)Nc3ccc(F)c(F)c3)CC2)cc1 | 88.5% | 86% (inactive) | 88.5% (inactive) | 75.6% (inactive) | 91.1% (inactive) | -2.83% (inactive) | 93.9% | 91.1% | -1.73% (inactive) | -1.94% (inactive)
27 | O=C(Cc1cccs1)Nc1nnc(CCc2ccccc2)s1 | 110% | 91.5% (inactive) | 110% (inactive) | 88.7% (inactive) | 80.7% (inactive) | -5.74% (inactive) | 86.4% | 80.7% | -0.78% (inactive) | -0.5% (inactive)
28 | CCOC(=O)c1ccc(NC(=O)COc2ccc(-n3cnnn3)cc2)cc1 | 124% | 95% (inactive) | 124% (inactive) | 96.8% (inactive) | 89% (inactive) | 1.81% (inactive) | 87.2% | 89% | -4.13% (inactive) | -1.43% (inactive)
29 | CSc1ccc(-c2nc(CSCC(=O)N3CCOCC3)c(C)o2)cc1 | 102% | 91% (inactive) | 102% (inactive) | 85.2% (inactive) | 103% (inactive) | 6.36% (inactive) | 97.1% | 103% | -0.67% (inactive) | -2.26% (inactive)
30 | O=S(=O)(c1cccc2nsnc12)N1CCN(c2ncccn2)CC1 | 87% | 96% (inactive) | 87% (inactive) | 105% (inactive) | 86.9% (inactive) | -7.98% (inactive) | 94.9% | 86.9% | -7.16% (inactive) | 3.61% (inactive)
31 | O=C(CCN1C(=O)c2ccccc2C1=O)OCN1C(=O)c2ccccc2C1=O | 95% | 108% (inactive) | 95% (inactive) | 97.7% (inactive) | 91.8% (inactive) | -10.6% (inactive) | 102% | 91.8% | 6.8% (inactive) | -3.17% (inactive)
32 | CC(C)(C)Cc1nc(-c2ccccn2)no1 | 95.5% | 114% (inactive) | 95.5% (inactive) | 88.4% (inactive) | 100% (inactive) | 7.35% (inactive) | 92.9% | 100% | -1.82% (inactive) | -3.67% (inactive)
